Assay outcomes as filed in PubChem BioAssay.
The list is not random: actives were taken first. Their share in the collection is about 2.3%.
TRPC4 potent: TRPC4 (mouse) allosteric potentiation | HEK293 TRPC4beta/mu-opioid, DAMGO EC20, Fluo-4 Ca2+ flux; hits give high values | B-score at 10 µM | 310,000 tested, 0.42% active | AID 2227;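 active means B-score of calcium response area above 5 SD of library B-scores, with initial fluorescence ratio within 5 SD of library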;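 further: B-score of integrated fluorescence ratio over time as area under calcium response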
TRPC4 inh: blocks the mouse TRPC4 cation channel | Q9QUQ5 | HEK293 TRPC4beta/mu-opioid, DAMGO-evoked Fluo4 calcium flux; hits give low values | B-score at 10 µM | 300,000 tested, 0.39% active;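 active means B-score over 3 SD under the library average, no early fluorescence shift, positive overall ratio signal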
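Material: HEK293 cells with stable TRPC4beta plus mu-opioid receptor expression / Probe or stimulus: DAMGO in two steps, submaximal then maximal / Compound: single concentration per test compound / Technique: kinetic Fluo4 fluorescence imaging of calcium influx / Read-out: per-well B score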
TRPC6 inhibitor: inhibitors of mouse TRPC6 channel; Q61143; HEK293-TRPC6, membrane potential dye, ACh-evoked depolarization; hits give low values; B-score at 10 µM; 310,000 tested, 1.1% active; AID 2553;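 active means B-score under library mean minus 3 SD, initial fluorescence not abnormally high, positive integrated signal ratio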;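 further: B-score derived from integrated fluorescence ratio over the kinetic read; more negative B-score means stronger inhibition of depolarization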
TRPC6 act: activates the mouse TRPC6 cation channel; Q61143; HEK293-TRPC6 membrane potential dye fluorescence; hits give high values; B-score at 10 µM; 310,000 tested, 0.13% active; AID 2550;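 active means B-score of the integrated fluorescence ratio above library mean plus 3 SD, and starting fluorescence ratio within library mean plus 5 SD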;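 further: higher score means more depolarization so channel activation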
TRPC4 agonist: activators of mouse TRPC4 channel | HEK293 TRPC4beta/mu-opioid, Fluo4 calcium fluorescence; hits give high values | B-score at 10 µM | 310,000 tested, 0.49% active | AID 2237;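 active means B-score above 5 SD of library B-scores, and initial fluorescence ratio not above library mean plus 5 SD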;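 further: positive B-score marks a calcium rise read as TRPC4 activation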
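Assay system: HEK293 stable line with TRPC4beta plus mu-opioid receptor. Times: dye 45 min RT, read 110 s. Measured by: kinetic Fluo4 calcium fluorescence. Measure: B score of integrated ratio. Controls: assay buffer as low control, maximal DAMGO as high control.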
The depositor's hits bear a star; i = inactive.

SMILES	TRPC4 potent	TRPC4 inh	TRPC6 inhibitor	TRPC6 act	TRPC4 agonist
Fc1ccc(COc2ccccc2CNCc2ccncc2)cc1	i	i	i	i	i
CC1CCC(C(=O)c2c(O)c3ccccc3oc2=O)CC1 (stereo not drawn)	i	i	i	i	44*
Cc1cc2oc(C(=O)N(Cc3ccccc3)C3CCS(=O)(=O)C3)cc(=O)c2cc1Cl (stereo not drawn)	23*	i	i	i	i
Cc1nonc1OCCN1CCN(c2ccccc2[N+](=O)[O-])CC1	i	i	i	i	i
CCCSc1cc(N)cc([N+](=O)[O-])c1	i	-5*	i	i	i
Cc1ccccc1CC(=O)NCc1cccnc1	i	i	i	i	i
C#CCOCCOCCOCCNc1nc(N2CCN(C(=O)[C@H]([C@@H](C)CC)n3cc([C@@H](N)CO)nn3)CC2)nc(N2CCN(C(=O)[C@H]([C@@H](C)CC)n3cc([C@@H](N)Cc4ccc(O)cc4)nn3)CC2)n1	i	i	i	i	i
Cc1ccc2c(c1)N(C(=O)CCC(=O)NCc1ccccc1)CC(C)O2 (stereo not drawn)	i	i	i	i	i
COc1ccc(C(CNC(=O)c2cccc(NS(=O)(=O)c3ccc(C)c(F)c3)c2)N(C)C)cc1 (stereo not drawn)	i	i	i	i	81*
Cc1ccc(/C=c2/sc3n(c2=O)CCCN=3)o1	i	i	i	i	i
CCn1c(SCC(=O)Nc2ccc(C)cc2)nc2sc3c(c2c1=O)CCN(C)C3	i	i	i	i	i
Cn1cc(C(=O)N2CCN(c3ccccc3)CC2)c(=O)c2cc(S(=O)(=O)N3CCCC3)ccc21	i	i	i	i	i
CC(=N)c1c(O)c2ccccc2oc1=O	i	i	i	i	i
COc1ccc(-c2csc(N(CCCN(C)C)C(=O)c3cccs3)n2)cc1	i	i	i	i	56*
Cc1cc(C)c(C)c(OCCCn2ccnc2)c1	i	i	i	i	i
CCCCC1C2=C(CC(C)(C)CC2=O)OC2=C1C(=O)CC(C)(C)C2	14*	i	i	i	i
CC(=O)c1ccc(NC(=O)C2CCCN(S(=O)(=O)c3ccc(-n4cnnn4)cc3)C2)cc1 (stereo not drawn)	i	i	i	i	i
CC(C)(C)CN1CCNC[C@H]1Cc1cccc2ccccc12	i	i	i	i	i
OC(CNC1CCCc2ccccc21)COc1ccc2ccccc2c1 (stereo not drawn)	i	i	i	i	101*
Cc1nn(-c2ccccn2)c2nc(-c3cccs3)cc(C(=O)N3CCOCC3)c12	12*	i	i	i	i
COc1nc(-c2ccccc2Cl)ccc1C#N	i	-6*	i	i	i
COc1cccc(NC(=O)CCC(=O)N2CC(C)Oc3ccc(C)cc32)c1 (stereo not drawn)	i	-7*	i	i	i
Cc1c(C(=O)N2CCCC2)oc2c1-c1nn(CC(=O)NCCCN3CCCCC3)cc1CC2	11*	i	i	i	i
COc1ccccc1NC(=O)C1CC(O)CN1C(=O)Oc1ccccc1 (stereo not drawn)	i	i	i	i	i
CCOC(=O)c1cc(C#N)c(Oc2ccc(F)cc2)nc1-c1ccccc1	i	-5*	i	i	i
SMILES	TRPC4 potent	TRPC4 inh	TRPC6 inhibitor	TRPC6 act	TRPC4 agonist
CCOC(=O)C1(CCOC)CCN(Cc2ccncc2)CC1	i	i	i	i	i
CC(C)c1nc(SCc2ccccn2)c2c(=O)n(C)c(=O)n(C)c2n1	i	i	i	i	52*
Cc1cc(=O)oc2cc(N3C(=O)CC(Cc4ccccc4)C3=O)ccc12 (stereo not drawn)	13*	i	i	i	i
Cc1cc(C)c(S(=O)(=O)Nc2ccc(N(C)C)cc2)c(C)c1-n1cnnn1	i	i	i	i	i
CCCCN1C(=O)C(=Nc2cccc3cnccc23)c2ccccc21	20*	i	i	i	i
O=S(=O)(c1ccccc1Cl)N1CCC(Cc2ccccc2)CC1	20*	i	i	i	i
CC(=O)NC(Cc1cccc(F)c1)C(=O)NC1CCN(C(=O)Nc2ccccc2)CC1 (stereo not drawn)	i	i	i	i	i
CN(C)c1ccc(N=Nc2cccc(F)c2)cc1	i	i	i	i	i
COC1=C(Nc2ccc(C)cc2)C(=O)c2ccccc2C1=O	i	i	i	i	i
Cc1nc(Nc2ccccc2)sc1C(=O)c1ccc(F)cc1	11*	i	i	i	i
CC1CC(O)(CC(O)(c2ccccc2)c2ccccc2)C(C)CN1C (stereo not drawn)	i	i	i	i	i
COc1ccc(F)cc1CSc1nnnn1-c1ccc(O)cc1	i	-5*	i	i	i
O=C(C=C1NCCN1)c1ccccc1	i	i	i	i	i
Cc1ccccc1NC(=S)NCCc1ccccn1	i	i	i	i	88*
CC1CCCCN1C(=O)Cn1c(=O)oc2cc(S(=O)(=O)N3CCCC3)ccc21 (stereo not drawn)	i	i	i	i	i
COc1ccc(N=Nc2ccc(O)c3ncccc23)cc1	i	i	i	i	i
COc1ccc2cc(/C=N/NC(=O)CN(c3ccccc3C)S(=O)(=O)c3ccccc3)c(Cl)nc2c1	i	i	i	i	i
N#Cc1ccc(-c2ccccc2)nc1SCCN1CCOCC1	20*	i	i	i	i
CN(CCOc1ccccc1)CC(O)COCc1ccccc1F (stereo not drawn)	i	i	i	i	i
CCOC(=O)Cn1c(=O)cc(C)c2cccc(C)c21	i	i	i	i	i
O=C(Nc1ccncc1)c1ccc(Cl)c(S(=O)(=O)N2CCc3ccccc32)c1	i	i	i	i	95*
Cn1c(=O)c2c(nc(SCCN3CCOCC3)n2Cc2ccccc2Cl)n(C)c1=O	i	i	i	i	i
C=CCSc1nc2c(c(=O)[nH]c(=O)n2C)n1C/C=C(/C)Cl	i	-7*	i	i	i
CCCc1nnc(NC(=O)CSc2nnc(-c3ccco3)n2C)s1	i	i	i	i	i
